An excerpt weighted towards active compounds, which were near 3.7% of everything screened.
Dynein transport = blocks dynein driven cargo transport along microtubules | 3617.4 mouse cells, GR-EGFP nuclear translocation imaging; test concentration mostly 20 µM; stimulated with dexamethasone, 1 µM; hits give low values | z-score, hits read low | hit rate 0.47% among 220,000 | AID 1381;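 active = plate z-score of nuclear minus cytoplasmic receptor signal below a set negative limit, without overly bright fluorescence or cell loss, cut at about -3.5 in these data, passing the limit was not always enough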;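 also: z-score of nuclear minus cytoplasmic ring GR-EGFP intensity difference per well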
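medium = tetracycline-free induction medium containing charcoal-stripped FBS | probe or stimulus = dexamethasone, 1.0 µM final | timing = 48 h induction, then 1 h compound, then 30 min agonist, 37 °C | detection = automated 10x imaging of fixed Hoechst-stained cells | read-out basis = nuclear versus cytoplasmic GR-EGFP signal, averaged per well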
B2AR ag = activates human beta-2 adrenergic receptor causing internalization | P07550 | Am2.2-beta2AR cells, FAP receptor internalization, flow cytometry | response, % (concentration not given with the values) | hit rate 0.43% among 340,000 | AID 504454;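 active = response above a set limit, near 3 SD of response in nonfluorescent compounds, cut at about 42% in these data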
UPR XBP1 act = activators of adaptive arm of unfolded protein response (XBP1) | activation, % at 20 µM | hit rate 0.33% among 330,000 | CHO-XBP1 luciferase reporter, IRE1-XBP1 UPR activation, luminescence; percent of tunicamycin response, DMSO as zero;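 active = versus positive control, 20 µM dose yields 30% or more activation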;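 also: 100% = tunicamycin at 10 µg/mL and 0% = DMSO only wells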
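Material: IRE1-XBP1 luciferase reporter CHO line / Quantity: one thousand reporter cells per well / Buffer or medium: F12 with 10% serum / Compound: 20 µM single concentration, DMSO 1% / Times: 6 h treatment, 37 °C / Detection: Steady-Glo luciferase glow luminescence, 10 min after reagent addition / Benchmarks: tunicamycin high, DMSO low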
UPR CHOP act = activators of apoptotic arm of unfolded protein response (CHOP); activation, % at 10 µM; CHO-CHOP luciferase reporter, UPR activation, luminescence; percent of tunicamycin response over DMSO baseline; hit rate 0.34% among 330,000;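 active = at 10 µM dose, activation of 40% or more, normalized to positive control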;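 also: 100% = tunicamycin at 10 µg/mL and 0% = DMSO alone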
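Test system: CHO CHOP reporter cells. Input: 500 CHO-CHOP cells per well. Medium: F12 with 10% FBS. Technique: luciferase luminescence. Measure: percent activation relative to tunicamycin control. Dosing: 10 µM compound, 0.5% DMSO. Timing: 16-18 h cell attachment, then 6 h compound exposure, 37 °C.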
Mdm2-MdmX inh = disrupts the human Mdm2-MdmX interaction; AID 485346; hit rate 3% among 330,000; inhibition, % at 8 µM; SaOS-2 split-luciferase Mdm2/MdmX complementation, luminescence;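 active = inhibition of at least 50% at 8 µM in the primary screen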
Mdm2 ligase inh = blocks human Mdm2 ubiquitin ligase activity. AID 1230. hit rate 0.11% among 210,000. signal enhancement, % at 5 µM. Q00987. cell-based MDM2 ubiquitination luciferase reporter, 2 h; 0 = plate control, 100 = twice control, blank-subtracted;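 active = signal enhancement of 30% or more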;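 also: luminescence tracks abundance of the self-degrading MDM2-luciferase fusion protein; higher signal means inhibition of MDM2 E3 ligase activity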
Target sequence (Q00987 whole entry, looked up, the tested form may be a part): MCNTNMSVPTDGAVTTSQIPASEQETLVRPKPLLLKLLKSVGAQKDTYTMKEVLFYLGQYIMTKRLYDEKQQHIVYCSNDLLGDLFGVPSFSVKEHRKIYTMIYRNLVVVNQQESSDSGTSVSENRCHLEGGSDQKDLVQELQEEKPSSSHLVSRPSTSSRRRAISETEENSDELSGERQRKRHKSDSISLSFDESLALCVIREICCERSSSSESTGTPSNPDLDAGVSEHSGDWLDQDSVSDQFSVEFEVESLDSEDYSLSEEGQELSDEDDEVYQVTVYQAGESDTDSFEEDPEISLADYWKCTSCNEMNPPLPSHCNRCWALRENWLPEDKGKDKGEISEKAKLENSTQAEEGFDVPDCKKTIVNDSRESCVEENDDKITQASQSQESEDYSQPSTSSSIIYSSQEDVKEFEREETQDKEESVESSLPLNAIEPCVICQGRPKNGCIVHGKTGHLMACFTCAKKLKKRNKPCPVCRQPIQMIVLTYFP
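Test system: stable mammalian line carrying autodegrading MDM2–luciferase fusion reporter; quantity: 2000 cells in each well; times: 4 h cell settling then 2 h compound exposure, 37 °C; detection: luminescence with SteadyLite reagent, 15 min at room temperature; evaluation: percent signal gain over controls, blank-subtracted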
Mdm2 MdmX conf = confirmation of human Mdm2/MdmX interaction inhibitors; shares compounds with Mdm2-MdmX inh; Mdm2-MdmX binding, luminescent assay; inhibition, % at 8 µM; hit rate 55% among 10,000; AID 489028; in the data active = inhibition above about 40%
Full FLuc ctr = inhibits full-length luciferase, flagging false Mdm2/MdmX hits. shares compounds with Mdm2-MdmX inh. SaOS-2 full-length luciferase counterscreen, luminescence. inhibition, % at 8 µM. hit rate 77% among 6,200. AID 504607;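 active = mean inhibition at 8 µM reaching about 37%, which flags the compound as non-specific, limit read from the data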;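 also: p53-null SaOS-2 cells with luciferase driven by a doxycycline-inducible promoter; compound on cells about two nights before reading with doxycycline added after day one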
* = called active by the depositor; · = no result shown.

SMILES | Dynein transport | B2AR ag | UPR XBP1 act | UPR CHOP act | Mdm2-MdmX inh | Mdm2 ligase inh | Mdm2 MdmX conf | others
CCc1ccc(/C=C/C(=O)c2cc(Br)ccc(=O)c2O)cc1 | -0.85 | 21 | 9 | 8 | 52* | -7 | 39 | Full FLuc ctr=40*
S=c1[nH]nc(-c2ccccc2)n1/N=C/c1ccc(-c2ccccc2Cl)o1 | 1.5 | 4 | 3 | 1 | 90* | -3 | 90* | Full FLuc ctr=54*
O=C(NCC1COc2ccccc2O1)c1ccc(NC(=O)C(c2ccccc2)c2ccccc2)cc1 (stereo unspecified) | 0.65 | -1 | -1 | 2 | 63* | -4 | 45* | Full FLuc ctr=55*
O=C(CSc1nnc(CNC(=O)c2c(F)cccc2F)o1)NCC1CCCO1 (stereo unspecified) | · | 1 | -7 | 2 | 13 | · | ·
COc1ccc(C(=O)/C=C/c2cn(CC(O)CN3CCN(C)CC3)c3ccccc23)cc1OC (stereo unspecified) | 0.096 | -25 | 1 | 2 | 50* | -11 | 25
CCn1c(=O)cc(SCC(=O)N2CCN(c3ccccc3F)CC2)c2ccccc21 | -0.1 | -4 | 1 | 0 | 56* | -17 | 44* | Full FLuc ctr=86*
COc1ccccc1C(=O)Nc1ccc2c(c1)nc(CCNC(=O)c1ccco1)n2C | · | 0 | 9 | 3 | 67* | · | 53* | Full FLuc ctr=66*
COc1cc(SC)ccc1C(=O)Nc1ncc(C)s1 | 0.11 | 5 | -14 | -8 | 71* | -87 | 56* | Full FLuc ctr=71*
COc1ccc(S(=O)(=O)n2nc(-c3ccc(Cl)cc3)cc2N)cc1 | 1.8 | -5 | -3 | -1 | 51* | -5 | 52* | Full FLuc ctr=59*
O=C(/C=C/c1ccc(S(=O)(=O)N2CCOCC2)cc1)NCc1ccccc1F | · | -4 | -3 | 1 | -16 | · | ·
O=C(Cc1ccccc1[N+](=O)[O-])NCC(O)c1ccc2c(c1)OCO2 (stereo unspecified) | · | 2 | · | · | · | · | ·
COc1ccccc1NS(=O)(=O)c1cc(NC(=O)c2ccccc2C)ccc1N1CCOCC1 | · | 8 | · | · | · | · | ·
COc1ccc(C2CC(c3ccc(C(F)(F)F)cc3)=NN2c2ccc(S(N)(=O)=O)cc2)cc1 (stereo unspecified) | · | 15 | 3 | 5 | 93* | · | -7
Cc1c(C)c2cc(Cl)c(OCC(=O)N3CCN(c4ccc(F)cc4)CC3)cc2oc1=O | · | -1 | -5 | 1 | -1 | · | ·
O=C(C1CCCN(c2ncnc3c2nc2n3CCCCC2)C1)N1CCN(c2cccc(Cl)c2)CC1 (stereo unspecified) | · | 4 | -4 | 6 | 57* | · | 9
O=C(O)CCCn1c(O)c(C=C2N=c3ccccc3=N2)sc1=S | 0.089 | 16 | -1 | 3 | 12 | · | ·
CCOC(=O)c1cnc(Nc2nc3ccccc3o2)nc1C | 0.89 | 1 | -6 | -9 | 57* | -14 | 58* | Full FLuc ctr=44*
c1ccc(COc2cncc(-c3cccnc3)c2)cc1 | · | -12 | -3 | 0 | 17 | · | ·
c1ccc2c(NCCc3c[nH]c4ccccc34)c3ccccc3nc2c1 | · | 11 | 5 | 3 | 100* | · | 60* | Full FLuc ctr=55*
CN1CCN(c2ccc(NC(=O)c3ccc(-c4ccc(Br)cc4)o3)cc2)CC1 | 0.99 | 17 | 0 | 5 | 77* | -90 | 39 | Full FLuc ctr=81*
COc1cc2cc(C(=O)Nc3ccc4c(c3)OCCO4)[nH]c2cc1OC | · | 10 | -7 | -5 | 65* | · | 48* | Full FLuc ctr=71*
COc1cc(/C=C/C(=O)c2ccc(NS(=O)(=O)c3ccc(C)cc3)cc2)ccc1OC(F)F | -1.2 | 10 | -3 | 15 | 92* | 8 | 42* | Full FLuc ctr=62*
COc1cccc(NC(=O)Nc2nnc(-c3ccccc3SCc3ccccc3)s2)c1 | 1.1 | -3 | 4 | 4 | 53* | -15 | 33
CC(C)N(C(=O)CSc1ncnc2sc(-c3ccccc3)cc12)C(C)C | -0.78 | -55 | 2 | 2 | -31 | -20 | ·
O=C(NCc1ccccn1)c1cc(-c2ccccc2)nc2ccccc12 | -0.43 | -5 | 4 | -2 | 3 | · | ·
SMILES | Dynein transport | B2AR ag | UPR XBP1 act | UPR CHOP act | Mdm2-MdmX inh | Mdm2 ligase inh | Mdm2 MdmX conf | others
Cc1c(C=O)c2ccccn2c1C(=O)c1ccc(Cl)c([N+](=O)[O-])c1 | -0.76 | 8 | 2 | -2 | 66* | -11 | -1
CCCCc1ccc(N/C(N)=N/c2nc(C)cc(C)n2)cc1 | -0.98 | 1 | 13 | 13 | 66* | -43 | 33
COCCNC(=O)c1ccc(CN2CCC(Cc3ccccc3)CC2)cc1 | · | -5 | -2 | 1 | -30 | · | ·
COc1ccc(C(=O)N2CCN(Cc3ccccc3)CC2)cc1[N+](=O)[O-] | · | 0 | -4 | 0 | 5 | · | ·
Cc1cc(/C=C2\SC(=S)N(C)C2=O)c(C)n1-c1ccc(O)cc1 | -0.21 | -537 | -5 | -8 | 85* | -75 | 81* | Full FLuc ctr=50*
CCCCN(C(=O)C1CC(=O)N(c2ccc(OC)cc2OC)C1)c1c(N)n(CC(C)C)c(=O)[nH]c1=O (stereo unspecified) | · | 12 | -3 | -1 | 9 | · | ·
COc1ccc(C2(c3ccc(OC)cc3)NC(=O)N(CC(=O)Nc3ccccc3C(F)(F)F)C2=O)cc1 | · | 0 | -2 | -1 | -9 | · | ·
CC(CC(=O)N1CCc2ccccc21)n1cccn1 (stereo unspecified) | · | 2 | 2 | 3 | 10 | · | ·
COCc1cc(C)nc(NC2CC(C)(C)NC(C)(C)C2)c1C#N | · | -4 | -3 | -3 | 28 | · | ·
COc1ccccc1CNC(=O)CCCc1nnc2n(C)c(=O)c3sccc3n12 | · | -1 | -1 | 2 | -6 | · | ·
N#CC(C#N)=C(Nc1ccc(F)cc1)SCc1cccc(Br)c1 | 0.11 | 24 | · | · | · | -39 | ·
CCC(C(=O)O)n1c2ccccc2c2cn[nH]c(=O)c21 (stereo unspecified) | · | -1 | 0 | 2 | 1 | · | ·
COc1cc(NC(=O)c2cc3ccccc3cc2O)c(OC)cc1Cl | 0.098 | 21 | 13 | 10 | 100* | · | 91* | Full FLuc ctr=42*
Cc1ccc(C(=O)OCC(=O)NNC(=O)c2ccc([N+](=O)[O-])cc2)o1 | · | -6 | -1 | -1 | 12 | · | ·
COc1cccc2c1OC1(C)CC2N(C(=O)c2ccco2)C(=S)N1c1ccc(F)cc1 (stereo unspecified) | -0.47 | 8 | -3 | -1 | 65* | -18 | 53* | Full FLuc ctr=70*
N#Cc1c(NCCN)nc(NCc2ccccc2)c2c1CCN(Cc1ccccc1)C2 | 0.8 | 9 | · | · | · | · | ·

Screens: PubChem BioAssay, several laboratories
